These results are taken from publication PMC9352467 (Neoplasia (New York, N.Y.), 2022).

The term IC50 denotes the point on the concentration scale where inhibition reaches its midpoint. What is called bioavailability is the share of a dose that reaches the circulation, judged against a reference dose that is usually intravenous. High values mean much systemic uptake, low ones little systemic uptake. As a reminder, the AUC(0-t) is the area under the concentration-time curve up to a stated or last time point. High values mean more exposure, low ones less exposure. A word on the Cmax: it is the maximum level reached in the sampled fluid or tissue. Broadly, the Tmax is the time from dosing to the highest level. What is called half-life is the time in which the quantity being followed falls by half. High values mean slow decline, low ones rapid decline.

The subject of one data set is NOMO-1. The experiment in a line: Cell viability assay. As to conditions: Homo sapiens, NOMO-1, 72 h, read-out: IC50 (mean ± SD). Format: cell-based.
The next data set relates to OVCAR-8. Description: Cell viability assay. As to conditions: Homo sapiens, OVCAR-8, 72 h, read-out: IC50 (mean ± SD). Format: cell-based.
In the next data set the test system is KG-1. Description: Cell viability assay. Format: cell-based. The note with it: Homo sapiens, KG-1, 72 h, read-out: IC50 (mean ± SD).
Another data set has as its system MV-4-11. The experiment in a line: Cell viability assay. It is filed as cell-based. The note with it: Homo sapiens, MV4-11, 72 h, read-out: IC50 (mean ± SD).
The subject of another data set is G-361. Description: Cell viability assay. As to conditions: Homo sapiens, G-361, 72 h, read-out: IC50 (mean ± SD). Format: cell-based.
The subject of another data set is HCT 15. The experiment in a line: Cell viability assay. It is filed as cell-based. As to conditions: Homo sapiens, HCT-15, 72 h, read-out: IC50 (mean ± SD).
In a further data set the test system is NCI-H226. Description: Cell viability assay. As to conditions: Homo sapiens, NCI-H226, 72 h, read-out: IC50 (mean ± SD). Format: cell-based.
Another data set concerns Jurkat, Clone E6-1. The experiment in a line: Cell viability assay. Format: cell-based. The note with it: Homo sapiens, 72 h, read-out: IC50 (mean ± SD).
The subject of a further data set is NCI-N87. The experiment in a line: Cell viability assay. Format: cell-based. As to conditions: Homo sapiens, NCI-N87, 72 h, read-out: IC50 (mean ± SD).
The subject of the next data set is COLO 205. The experiment in a line: Cell viability assay. The note with it: Homo sapiens, COLO 205, 72 h, read-out: IC50 (mean ± SD). Format: cell-based.
In a further data set the test system is RKO. Description: Cell viability assay. Format: cell-based, Human.
In data set [1] the test system is panel of 28 human cancer cell lines. Description: Cell viability assay, whole panel. Format: cell-based. As to conditions: 72 h, read-out: Average IC50 over the cell line panel.
Another data set relates to TOV-112D. The experiment in a line: Cell viability assay. The note with it: Homo sapiens, TOV112D, 72 h, read-out: IC50 (mean ± SD). It is filed as cell-based.
In the next data set the test system is MIA PaCa-2. Description: Cell viability assay. It is filed as cell-based. The note with it: Homo sapiens, MIA PaCa-2, 72 h, read-out: IC50 (mean ± SD).
The subject of another data set is HGC-27. Description: Cell viability assay. Format: cell-based. The note with it: Homo sapiens, HGC-27, 72 h, read-out: IC50 (mean ± SD).
The next data set concerns Panc 02.03. Description: Cell viability assay. It is filed as cell-based. As to conditions: Homo sapiens, Panc 02.03, 72 h, read-out: IC50 (mean ± SD).
Another data set deals with LNCaP. Description: Cell viability assay. It is filed as cell-based. The note with it: Homo sapiens, 72 h, read-out: IC50 (mean ± SD).
Another data set relates to SW48. The experiment in a line: Cell viability assay. Format: cell-based. As to conditions: Homo sapiens, SW48, 72 h, read-out: IC50 (mean ± SD).
For a further data set, the system named is Capan-1. The experiment in a line: Cell viability assay. It is filed as cell-based. The note with it: Homo sapiens, CAPAN-1, 72 h, read-out: IC50 (mean ± SD).
Data set [2] can be described thus: Plasma pharmacokinetic studies. The note with it: male, Sprague-Dawley, rat, 3 mg/kg. Format: in vivo, Sprague-Dawley (SD) rats. An outline of the steps:
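Male Sprague-Dawley rats (200–250 g) were fasted 12 h and dosed with test compound or reference at 1 mg/kg i.v. or 3 mg/kg p.o. The i.v. vehicle was DMSO/EtOH/PEG300/NaCl (5/5/40/50); the p.o. vehicle was DMSO/0.5% HPMC (5/95). Blood was sampled over time and assayed by LC/MS/MS. Three animals per time point; non-compartmental analysis.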

For a further data set, the system named is PC-3. The experiment in a line: Cell viability assay. Format: cell-based. The note with it: Homo sapiens, PC-3, 72 h, read-out: IC50 (mean ± SD).
Another data set concerns DU 145. Description: Cell viability assay. Format: cell-based. The note with it: Homo sapiens, DU-145, 72 h, read-out: IC50 (mean ± SD).
The conditions of data set [3]: 1 mg/kg i.v.; SD rats plasma; ref [25]; cited from earlier work.
The subject of a further data set is SW480. The experiment in a line: Cell viability assay. It is filed as cell-based. The note with it: Homo sapiens, SW480, 72 h, read-out: IC50 (mean ± SD).
For another data set, the system named is HT-29. The experiment in a line: Cell viability assay. It is filed as cell-based. As to conditions: Homo sapiens, HT-29, 72 h, read-out: IC50 (mean ± SD).
A further data set deals with SUIT-2. The experiment in a line: Cell viability assay. Format: cell-based. The note with it: Homo sapiens, SUIT-2, 72 h, read-out: IC50 (mean ± SD).
A further data set relates to THP-1. The experiment in a line: Cell viability assay. Format: cell-based. The note with it: Homo sapiens, THP-1, 72 h, read-out: IC50 (mean ± SD).
For the next data set, the system named is SW620. The experiment in a line: Cell viability assay. It is filed as cell-based. The note with it: Homo sapiens, SW-620, 72 h, read-out: IC50 (mean ± SD).
In the next data set the test system is HCT-116 and RKO cells. Description: Western blotting of neddylation, CRLs substrates and DNA damage markers. Format: cell-based, Human. As to conditions: 24 h. In outline:
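HCT-116 and RKO cells were treated with test compound or a reference NAE inhibitor; DNA damage markers (γH2AX, p-Chk1 Ser317, p-Chk2 T68) were read after 24 h. Lysis was in SDS buffer (50 mM Tris-HCl pH 6.8, 2% SDS, 100 mM DTT) with 10 min boiling. Lysates were run on 10% gels at 150 V for 1 h, blocked in 5% milk/TBST, and probed with primaries at 1:1000 and HRP secondaries. Three repeats.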
A general note: Immunoblotting shows a protein as a band on a membrane.

The test system of a further data set is HCT-116. Description: Cell viability assay. Format: cell-based, Human.
The test system of the next data set is CHL-1. Description: Cell viability assay. It is filed as cell-based. The note with it: Homo sapiens, CHL-1, 72 h, read-out: IC50 (mean ± SD).

Structures are written as SMILES. Marks after values point to notes of the source that are not given here.

As to `NS(=O)(=O)OC[C@@H]1C[C@@H](n2ccc3c(N[C@H]4CCc5ccccc54)ncnc32)C[C@@H]1O` [MLN4924], the IC50 came to 627 ± 77.8 nM in the data set on NOMO-1; 541 ± 64.2 nM in the data set with OVCAR-8; 936 ± 258 nM with KG-1; 121 ± 1.79 nM in the data set on MV-4-11; 1430 ± 684 nM in the data set on G-361; 294 ± 80.3 nM with HCT 15. Besides, the IC50 with NCI-H226 was 1040 ± 624 nM; in the data set with Jurkat, Clone E6-1 it was 284 ± 95.6 nM; with NCI-N87, 865 ± 77.5 nM; in the data set on COLO 205 it was 54.2 ± 2.47 nM; in the data set on RKO (Homo sapiens, 72 h, read-out: IC50 (mean ± SD)), 150 ± 26.4 nM; in data set [1], 647 nM. For the same compound, the IC50 in the data set on TOV-112D came to 229 ± 104 nM; in the data set with MIA PaCa-2 it was 109 ± 16.1 nM; in the data set on HGC-27, 98.5 ± 28.3 nM; in the data set with Panc 02.03, 356 ± 39.1 nM; in the data set with LNCaP, 52.5 ± 13.4 nM; in the data set with SW48 it was 79.5 ± 23.1 nM. Also, the IC50 with Capan-1 was 96.5 ± 10.1 nM; in the data set with PC-3 it was 2430 ± 1050 nM; with DU 145, 86.5 ± 15.1 nM; in the data set on SW480 it was 1090 ± 91.7 nM; with HT-29 it was 296 ± 32.3 nM; with SUIT-2, 204 ± 29.1 nM. Moreover, the IC50 came to 60.1 ± 32.2 nM in the data set with THP-1; 5550 ± 2370 nM in the data set with SW620; 60.8 ± 11.7 nM in the data set with HCT-116 (Homo sapiens, HCT-116, 72 h, read-out: IC50 (mean ± SD)); 320 ± 122 nM in the data set on CHL-1. Moreover, the bioavailability in [2] (oral) is 12.4%. Also, the AUC(0-t) in data set [2] (po) was found to be 208 ng·h/mL. The compound further displayed a Cmax in [2] (po) of 64 ng/mL. The Tmax in data set [2] (po) came to 0.92 h. The compound further had a half-life in data set [2] (po) of 5.5 h. In addition, the AUClast in data set [3] was 560^a ng*h/mL. Further, the CL in data set [3] is on record as 29.70^a mL/min/kg. Besides, the T1/2 in data set [3] is reported as 0.71^a h. Further, in data set [3], the Vss_obs is 1783^a mL/kg. Further, the “DNA damage (γH2AX levels)” value in the data set on HCT-116 and RKO cells is given as “accumulation of DNA double-strand breaks”.
In the case of `CCOc1cccc(F)c1C#Cc1cn([C@@H]2O[C@H](CNS(N)(=O)=O)[C@@H](O)[C@H]2O)c2ncnc(N)c12` [TAS4464], the “sensitivity of cell proliferation” value in the data set with RKO (Supplemental Figure 1b) is given as “profoundly sensitive”; with HCT-116 (HCT-116, Supplemental Figure 1b) it was “profoundly sensitive”.
